Measured values published in ChEMBL document CHEMBL1123463, “Two stereoisomeric imidazoline derivatives: synthesis and optical and alpha 2-adrenoceptor activities” (J Med Chem, 1986).

Legend:
Rattus norvegicus [1] = assay: Maximal decrease of heart rate calculated as bradycardiac activity after intravenous injection of 3.16 ug/kg in rats; assay type: functional
Procedure, shortened: (§1)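 Anesthetized male normotensive Wistar rats (200-350 g; ip sodium pentobarbitone 75.0 mg/kg), cannulated trachea, kept at ca. 37 °C rectal. Pulse rate recorded continuously; following ~20 min stabilization each rat received one iv dose in saline (1 mL/kg, expressed as hydrochloride). Maximal fall in heart rate measured.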

Rattus norvegicus [2] = assay: Maximal decrease of arterial blood pressure (MAP) after intravenous injection of compound at a dose of 3.16 ug/kg in rats; assay type: functional
Procedure, shortened: (§2)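 Male normotensive Wistar rats (200-350 g) anesthetized with ip sodium pentobarbitone 75.0 mg/kg; trachea cannulated, spontaneous breathing, rectal temperature ca. 37 °C. Arterial pressure recorded continuously. After ~20 min stabilization, single iv injection in saline (1 mL/kg; doses as hydrochloride), one injection per animal. Read-out: maximal fall in mean arterial pressure.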

Rattus norvegicus [3] = assay: Maximal decrease of arterial blood pressure (MAP) after intravenous injection of compound at a dose of 10 ug/kg in rats; assay type: functional; procedure, shortened: as §2
Rattus norvegicus [4] = assay: Maximal decrease of heart rate calculated as bradycardiac activity after intravenous injection of 10 ug/kg in rats; assay type: functional; procedure, shortened: as §1
Rattus norvegicus [5] = assay: Maximal decrease of heart rate calculated as bradycardiac activity after intravenous injection of 1 ug/kg in rats; assay type: functional; procedure, shortened: as §1
Rattus norvegicus [6] = assay: Maximal decrease of arterial blood pressure (MAP) after intravenous injection of compound at a dose of 1 ug/kg in rats; assay type: functional; procedure, shortened: as §2
[7] = target: T1, Adrenergic receptor alpha-2 (Rattus norvegicus, UniProt P22086+P19328+P22909); assay: Compound was tested for its ability to inhibit specific binding of [3H]clonidine to alpha-2-adrenoceptor in rat brain; assay type: tissue-based
T1 sequence (P22086 whole entry): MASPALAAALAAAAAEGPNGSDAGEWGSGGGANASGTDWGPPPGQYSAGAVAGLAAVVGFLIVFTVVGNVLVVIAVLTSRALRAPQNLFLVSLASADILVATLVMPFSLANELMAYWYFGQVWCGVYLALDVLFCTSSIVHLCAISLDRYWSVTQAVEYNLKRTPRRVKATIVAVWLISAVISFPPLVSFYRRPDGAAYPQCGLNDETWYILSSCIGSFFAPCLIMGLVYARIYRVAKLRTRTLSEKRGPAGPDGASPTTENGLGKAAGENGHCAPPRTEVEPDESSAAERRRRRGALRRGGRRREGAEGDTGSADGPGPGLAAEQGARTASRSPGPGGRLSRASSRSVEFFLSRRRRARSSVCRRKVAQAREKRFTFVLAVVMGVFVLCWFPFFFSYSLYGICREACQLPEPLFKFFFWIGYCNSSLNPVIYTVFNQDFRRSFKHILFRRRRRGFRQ
T1 sequence (P19328 whole entry): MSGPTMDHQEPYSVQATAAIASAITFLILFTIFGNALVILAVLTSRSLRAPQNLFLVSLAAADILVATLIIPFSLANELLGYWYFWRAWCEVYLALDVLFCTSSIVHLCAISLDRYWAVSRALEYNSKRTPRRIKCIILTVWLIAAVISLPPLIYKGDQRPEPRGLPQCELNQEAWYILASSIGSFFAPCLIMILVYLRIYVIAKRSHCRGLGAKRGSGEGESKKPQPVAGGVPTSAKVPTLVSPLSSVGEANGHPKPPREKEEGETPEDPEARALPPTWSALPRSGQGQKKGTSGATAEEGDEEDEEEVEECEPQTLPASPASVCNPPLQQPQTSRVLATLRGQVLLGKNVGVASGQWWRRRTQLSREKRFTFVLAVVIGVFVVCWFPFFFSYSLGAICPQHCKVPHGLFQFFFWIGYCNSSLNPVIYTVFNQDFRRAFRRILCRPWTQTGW
T1 sequence (P22909 whole entry): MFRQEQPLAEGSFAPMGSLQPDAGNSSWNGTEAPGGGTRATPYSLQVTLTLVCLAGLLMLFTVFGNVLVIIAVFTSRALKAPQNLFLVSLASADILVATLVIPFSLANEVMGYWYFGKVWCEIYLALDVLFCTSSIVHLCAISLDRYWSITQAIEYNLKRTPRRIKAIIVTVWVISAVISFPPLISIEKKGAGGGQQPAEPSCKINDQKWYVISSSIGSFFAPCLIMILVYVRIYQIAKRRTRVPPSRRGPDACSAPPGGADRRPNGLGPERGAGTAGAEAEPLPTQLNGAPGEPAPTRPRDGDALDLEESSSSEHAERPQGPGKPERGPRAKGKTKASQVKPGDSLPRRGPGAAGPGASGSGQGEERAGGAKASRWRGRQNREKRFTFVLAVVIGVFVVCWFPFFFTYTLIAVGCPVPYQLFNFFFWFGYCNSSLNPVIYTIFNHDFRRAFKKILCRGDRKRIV

Rattus norvegicus [8] = assay: Maximal decrease of arterial blood pressure(MAP) after intravenous injection of compound at a dose of 5.61ug/kg in rats; assay type: functional; procedure, shortened: as §2
Rattus norvegicus [9] = assay: Maximal decrease of heart rate calculated as bradycardiac activity after intravenous injection of 5.61ug/kg in rats; assay type: functional; procedure, shortened: as §1
Rattus norvegicus [10] = assay: Maximal decrease of arterial blood pressure (MAP)after intravenous injection of compound at a dose of 0.561 ug/kg in rats; assay type: functional; procedure, shortened: as §2
[11] = target: T1, Adrenergic receptor alpha-2; assay: Compound was tested for its ability to inhibit specific binding of [3H]clonidine to alpha-2 adrenergic receptor in rat brain; assay type: tissue-based
Rattus norvegicus [12] = assay: Maximal decrease of heart rate calculated as bradycardiac activity after intravenous injection of 0.561 ug/kg in rats; assay type: functional; procedure, shortened: as §1

CC(Oc1c(Cl)cccc1Cl)C1=NCCN1.Cl (single isomer, unassigned; (+)) [LOFEXIDINE HYDROCHLORIDE]
Heart rate (Rattus norvegicus [1]): -36
MAP (Rattus norvegicus [2]): -11.7 mmHg
MAP (Rattus norvegicus [3]): -10.6 mmHg
Heart rate (Rattus norvegicus [4]): -61
Heart rate (Rattus norvegicus [5]): -7
MAP (Rattus norvegicus [6]): -7.4 mmHg
IC50 [7]: 43 nM

CC(Oc1c(Cl)cccc1Cl)C1=NCCN1.Cl (stereo in doubt) [LOFEXIDINE HYDROCHLORIDE]
Heart rate (Rattus norvegicus [1]): -97
MAP (Rattus norvegicus [2]): -29.8 mmHg
MAP (Rattus norvegicus [3]): -53 mmHg
Heart rate (Rattus norvegicus [4]): -134
Heart rate (Rattus norvegicus [5]): -46
MAP (Rattus norvegicus [8]): -41.6 mmHg
MAP (Rattus norvegicus [6]): -13.8 mmHg
Heart rate (Rattus norvegicus [9]): -96
IC50 [7]: 3.6 nM

CC(Oc1c(Cl)cccc1Cl)C1=NCCN1.Cl (racemic) [LOFEXIDINE HYDROCHLORIDE]
Heart rate (Rattus norvegicus [1]): -137
MAP (Rattus norvegicus [2]): -37.6 mmHg
MAP (Rattus norvegicus [3]): -54.2 mmHg
Heart rate (Rattus norvegicus [4]): -138
Heart rate (Rattus norvegicus [5]): -83
MAP (Rattus norvegicus [8]): -48.8 mmHg
MAP (Rattus norvegicus [6]): -26.8 mmHg
Heart rate (Rattus norvegicus [9]): -132
MAP (Rattus norvegicus [10]): -22.6 mmHg
IC50 [11]: 7.25 nM
Heart rate (Rattus norvegicus [12]): -52
